Screening results deposited in PubChem BioAssay by Broad Institute.
ERp5 block: inhibitors of ERp5-driven insulin aggregation, primary screen, biochemical, turbidity, absorbance 650 nm, single point; inhibition, % at 9.99 µM; 90 min; Protein disulfide-isomerase A6 (Homo sapiens), Q15084; AID 651711, 2012; 0.05% of 350,000 active;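 active = mean replicate inhibition above about 25%, with every replicate also reaching it, limit read from the data, passing the limit was not always enough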
Target sequence (Q15084 whole entry, looked up): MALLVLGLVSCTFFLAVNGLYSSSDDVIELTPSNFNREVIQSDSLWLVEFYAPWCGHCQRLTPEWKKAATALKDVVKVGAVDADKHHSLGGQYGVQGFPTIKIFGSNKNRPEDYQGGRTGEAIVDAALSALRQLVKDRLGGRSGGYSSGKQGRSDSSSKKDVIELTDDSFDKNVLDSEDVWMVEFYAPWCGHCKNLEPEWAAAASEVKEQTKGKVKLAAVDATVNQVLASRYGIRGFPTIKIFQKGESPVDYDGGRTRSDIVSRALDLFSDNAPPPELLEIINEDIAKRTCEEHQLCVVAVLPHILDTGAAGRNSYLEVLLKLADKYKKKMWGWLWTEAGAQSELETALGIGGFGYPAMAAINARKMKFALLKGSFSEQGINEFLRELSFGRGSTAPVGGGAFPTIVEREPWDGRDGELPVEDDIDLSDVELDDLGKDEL
FN deposit inh: inhibitors of fibronectin matrix deposition, primary screen, AH1F cells, Alexa488-fibronectin fluorescence, plate reader; AH1F fibroblasts, overnight; inhibition, % at 12.6 µM; 0.086% of 350,000 active; AID 743247, 2014;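 active = mean inhibition across replicates of 30% or more, regardless of how many single replicates reach that level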;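 note: positive control wells lacked labelled fibronectin entirely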
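Assay system: AH1F fibroblast monolayer, labelled fibronectin deposition. Amount: 10000 cells per well. Also added: labelled fibronectin 24 nM. Compound: single-point pinned compound. Incubation: cell attachment 1 h, compound and FN exposure overnight. Detection: fluorescence after three HBSS washes, excitation 485 nm, emission 525 nm. Read-out: inhibition of fibronectin deposition signal.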
AF4-AF9 inh: inhibitors of AF4 peptide binding to AF9, primary screen, biochemical, AlphaScreen, biotin-AF4 peptide, FLAG-AF9, single point. 0.47% of 350,000 active. inhibition, % at 10 µM. Protein AF-9 (Homo sapiens), P42568;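 active = every replicate reaching a set inhibition limit, whatever the replicate mean, cut at about 25% in these data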;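 note: 0% = plate neutral control median and 100% = total signal loss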
FGF22 binding: binders of human FGF22 protein, primary screen, FGF22 synaptogenesis inhibitor project, biophysical, thermal shift, single point. Fibroblast growth factor 22 (Homo sapiens), Q9HCT0. recombinant FGF22 thermal shift, SYPRO orange fluorescence; percent of sucrose octasulfate shift, DMSO zero. activity (Tm shift, normalised), % at 9.99 µM. 1.5% of 340,000 active. AID 651658, 2012;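 active = mean Tm shift, scaled 0 neutral to 100 positive control, at about 1.3% or above, every replicate too, limit read from the data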
Target sequence (Q9HCT0 whole entry, looked up): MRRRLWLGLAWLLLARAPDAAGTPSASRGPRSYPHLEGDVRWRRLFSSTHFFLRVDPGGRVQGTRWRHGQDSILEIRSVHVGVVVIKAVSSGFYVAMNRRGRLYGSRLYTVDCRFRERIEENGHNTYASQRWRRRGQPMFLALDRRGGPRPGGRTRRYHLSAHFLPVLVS
ARNT TACC3 PPI: disruptors of ARNT/TACC3 protein interaction, primary screen, biochemical, AlphaScreen, single concentration; 0.66% of 390,000 active; inhibition, % at 9.99 µM; AlphaScreen His-ARNT PAS-B/GST-TACC3 binding, luminescence; TACC3 fragment carries E629A point mutation; Transforming acidic coiled-coil-containing protein 3 (Homo sapiens), Q9Y6A5;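 active = mean inhibition of replicates at least 50% and at least half of replicates each reaching 50%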;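 note: 0% = complete ARNT plus TACC3 wells and 100% = ARNT alone without TACC3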
PDI turbidity: inhibitors of human PDI, primary screen, biochemical, turbidity, single point, plate reader; PDI insulin aggregation turbidity, A650, 90 min; inhibition, % at 10 µM; 0.052% of 350,000 active;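 active = mean inhibition across replicates of 30% or more, whatever share of single replicates reach that level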
ARNT Alpha ctr-1: AlphaScreen signal interference compounds, dose response, artefact control for ARNT-TACC3 interaction inhibitor project, biochemical, luminescence, cherry-pick | His-ARNT PASB-GST AlphaScreen artifact counter-screen | shares compounds with ARNT TACC3 PPI | 50% of 1,200 active | AC50, µM (highest dose often 68 µM), without a hit: at the top dose activity change, negative = signal decrease;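 active = every separate test run was called active for a drop in luminescence, with AC50 within twice the top valid dose, actives reach about 71 µM in these data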
ARNT Alpha ctr-2: AlphaScreen signal interference by compounds, dose response, artefact control for ARNT/TACC3 disruptor project, biochemical, dual-tagged ARNT, dry powder; shares compounds with ARNT TACC3 PPI; Dual-tagged His-ARNT PASB-GST AlphaScreen artifact counter-screen; AC50, µM; 70% of 45 active; AID 720564, 2013;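 active = luminescence drop, with half-maximal potency fitted within twice the sample's top valid dose, cut at about 70 µM in these data; inactive = the rest, including signal moving the wrong way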
AlphaScreen intf: AlphaScreen signal interference counter-screen, dose response, artefact control, biochemical, cherry-picked samples, luminescence | shares compounds with AF4-AF9 inh | AC50, µM (series often up to 12 µM), without a hit: at the top dose activity change, negative = inhibition | 45% of 530 active | AID 720494, 2013; cut-off not given, nearly all actives have AC50 up to about 14 µM
* marks the source's active call; other numbers are inactive results. Only some compounds are listed: those with a hit (about 2.1% of all), similar ones and a draw of the others.

Oc1ccc(CN2CCC3CCCCC3C2)c2cccnc12 (stereo not drawn) was read as ARNT Alpha ctr-1 3.29µM*.
`CC1CCC(C(C)C)C(OC(=O)Cn2c(COc3ccccc3)[n+](C)c3ccccc32)C1` (stereo not drawn) gave ERp5 block -3.6, FN deposit inh 1.6, AF4-AF9 inh 25.2*, FGF22 binding 42.0, ARNT TACC3 PPI 9.1 and PDI turbidity 0.5.
`O=C(Cc1cccnc1)N1CCCCN2[C@H](CO)[C@@H](c3ccc(/C=C/c4ccccc4)cc3)[C@H]2C1` gave ERp5 block -7.5, AF4-AF9 inh 26.8*, FGF22 binding 0.0 and ARNT TACC3 PPI 13.1.
Screening CC=Cc1ccc2n(c1=O)C[C@@H]1[C@@H](CO)[C@H](C(=O)O)[C@H]2N1S(=O)(=O)c1ccccc1C (mixture of isomers) returned ERp5 block 5.0, AF4-AF9 inh -0.3, FGF22 binding 0.0 and ARNT TACC3 PPI 0.6.
Screening O=C(Cc1ccccn1)N1CCCCN2[C@@H](CO)[C@H](c3ccc(C#Cc4ccccc4)cc3)[C@@H]2C1 returned ERp5 block -6.6, AF4-AF9 inh -6.0, FGF22 binding 0.0 and ARNT TACC3 PPI 9.7.
Screening O=c1c2ccccc2nc(-c2ccccc2)n1-c1cccnc1 returned FN deposit inh 3.9, ARNT TACC3 PPI 14.3 and PDI turbidity -9.2.
`COc1ccc(-c2ccc([C@@H]3[C@H](CO)N4CCCCN(C(=O)Cc5ccccc5)C[C@@H]34)cc2)cc1` gave ERp5 block -0.6, AF4-AF9 inh 2.5, FGF22 binding 0.5 and ARNT TACC3 PPI 4.9.
`O=C(O)CC1OCC=C2CN3CCC45C6=CC(=O)C(=O)C([N+](=O)[O-])=C6NC4C1C2CC35` (stereo not drawn) gave ARNT TACC3 PPI 29.8 and PDI turbidity 75.0*.
`N#CC1(c2ccccc2)CCN(Cc2ccc(O)c3ncccc23)CC1` gave ARNT Alpha ctr-1 5.91µM*.
Screening O=[N+]([O-])c1ccc(N2CCCC2)c2ncccc12 returned ERp5 block 0.4, FN deposit inh -5.5, AF4-AF9 inh 1.9, FGF22 binding 0.1, ARNT TACC3 PPI 1.7 and PDI turbidity -2.1.
`CCn1nc(-c2cccnc2)nc2c(=O)n(C)c(=O)nc1-2` gave ARNT Alpha ctr-2 inactive.
`CC1CN(c2ccc([N+](=O)[O-])c3cccnc23)CC(C)N1` (stereo not drawn) gave ARNT TACC3 PPI 59.4*, PDI turbidity -12.7 and ARNT Alpha ctr-1 -3.7%.
Screening CCN(CCCl)c1cc(CN(C)C)cc(NC(=O)c2ccc(C(=O)Nc3cc(CN(C)C)cc(N(CC)CCCl)c3)cc2)c1 returned ERp5 block 1.0, FN deposit inh 5.3, AF4-AF9 inh 70.3*, FGF22 binding -0.4, ARNT TACC3 PPI 53.8*, PDI turbidity 10.5, ARNT Alpha ctr-1 4.28µM* and AlphaScreen intf 2.54µM*.
CON(C)C(=O)Nc1ccc(Cl)cc1 was read as FN deposit inh 7.6, ARNT TACC3 PPI -1.6 and PDI turbidity -4.7.
For COc1ccc(-c2ccc([C@H]3[C@@H](CO)N4CCCCN(C(=O)Cc5ccccc5)C[C@@H]34)cc2)cc1 the results were ERp5 block -0.7, AF4-AF9 inh -0.4, FGF22 binding 0.2 and ARNT TACC3 PPI 0.8.
C[C@H]1CN([C@@H](C)CO)C(=O)CCCn2cc(nn2)CO[C@H]1CN(C)C(=O)Oc1cccc2ccccc12 was read as FN deposit inh 9.3.
`O=C(Nc1ccc(Cl)cc1)O/N=C(\c1ccccc1)c1ccccn1` gave ARNT TACC3 PPI 50.2*, PDI turbidity 6.5 and ARNT Alpha ctr-1 -37.9%.
Screening COc1ccccc1N1C(=O)NC(=O)/C(=C/c2ccc3c(c2)Cc2ccccc2-3)C1=O returned ERp5 block -4.1, FN deposit inh 5.8, AF4-AF9 inh -2.8, FGF22 binding 43.5* and PDI turbidity 12.8.
Clc1cccc(CNCCc2c[nH]c3ccccc23)c1 was read as ERp5 block 0.7, FN deposit inh -4.7, AF4-AF9 inh 11.9, FGF22 binding -0.5, ARNT TACC3 PPI 51.6*, PDI turbidity 0.5 and ARNT Alpha ctr-1 -6.7%.
Screening COC(=O)c1c(N)n(Cc2ccc(OC)cc2)c2nc3ccccc3nc12 returned ARNT TACC3 PPI 14.8* and PDI turbidity 1.3.
`CC(C)OC(=O)c1c(N)n(Cc2ccco2)c2nc3ccccc3nc12` gave ARNT TACC3 PPI 43.9 and PDI turbidity -0.6.
For O=C(N/N=C/c1c(O)n(CCC2=CCCCC2)c(=O)[nH]c1=O)c1ccccc1 the results were ERp5 block -4.0, FN deposit inh -8.9, AF4-AF9 inh 2.6, FGF22 binding 0.2, ARNT TACC3 PPI 50.6*, PDI turbidity -9.4 and ARNT Alpha ctr-1 -16.0%.
O=C(O)c1ccc(Cl)nc1 was read as ERp5 block 1.5, FN deposit inh -13.5, AF4-AF9 inh -1.2, FGF22 binding 43.5*, ARNT TACC3 PPI -0.9 and PDI turbidity -3.5.
